Screening data from PubChem.
An excerpt weighted towards active compounds, which were near 3.5% of everything screened.
MrgX1 ag: activates human MrgX1 receptor signaling; Q96LB2; MrgX1-HEK293 cells, Fluo-4 calcium fluorescence, agonist mode; active compounds read high; B-score at 10 µM; 310,000 tested, 0.44% active;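 active = calcium response B-score plate-corrected fluorescence ratio at least 3 library SD, with starting fluorescence B-score inside 5 SD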
Target sequence (Q96LB2 whole entry, looked up): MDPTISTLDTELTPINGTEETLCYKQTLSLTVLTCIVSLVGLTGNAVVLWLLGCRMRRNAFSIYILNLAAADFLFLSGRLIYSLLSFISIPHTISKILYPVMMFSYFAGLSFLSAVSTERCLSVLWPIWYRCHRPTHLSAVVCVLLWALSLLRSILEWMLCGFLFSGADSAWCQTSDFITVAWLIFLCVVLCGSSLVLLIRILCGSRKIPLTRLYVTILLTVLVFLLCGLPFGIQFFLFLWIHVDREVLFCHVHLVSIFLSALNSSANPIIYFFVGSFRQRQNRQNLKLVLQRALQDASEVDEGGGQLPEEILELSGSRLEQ
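Material: MrgX1-expressing HEK293 cells / Dosing: compound as first of three additions / Incubation: overnight seeding, then 1 h dark dye loading / Signal: Fluo-4 NW calcium fluorescence / Evaluation: B-scored fluorescence response ratio / Benchmarks: positive and negative control wells on each plate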
RGS4 block: inhibitors of human RGS4; HEK293 M3R/RGS4 inducible, Fluo-4 calcium flux; active compounds read high; triggered by carbachol at its EC20; B-score at 10 µM; 310,000 tested, 0.45% active; AID 463165;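 active = B-score, a plate-corrected calcium signal, over three deviations above library mean, with baseline fluorescence within five deviations of library mean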;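 note: RGS4 expression induced by doxycycline in cells with stable M3 receptor; B-score is computed from the integrated fluorescence ratio over baseline after carbachol; higher B-score means a larger calcium signal and so more RGS4 inhibition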
Target sequence (P49798 whole entry, looked up): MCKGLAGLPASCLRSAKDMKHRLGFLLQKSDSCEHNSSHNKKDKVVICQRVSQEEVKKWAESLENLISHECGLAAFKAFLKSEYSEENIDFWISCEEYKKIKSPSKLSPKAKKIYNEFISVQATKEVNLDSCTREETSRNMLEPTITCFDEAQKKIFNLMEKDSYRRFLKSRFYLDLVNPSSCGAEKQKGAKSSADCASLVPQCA
MrgX1 PAM: human MrgX1 positive allosteric modulation, primary screen. Q96LB2. MrgX1-HEK293, Fluo-4 calcium flux, FDSS; active compounds read high. B-score at 10 µM. 310,000 tested, 0.63% active. AID 588675;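 active = plate-corrected calcium response at least 3 library SD above typical, normal starting fluorescence, not activating the receptor alone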;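 note: compound read alongside a low EC10 to EC30 dose of BAM8-22 agonist; peak minus trough fluorescence over baseline measured at the second addition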
RGS4 pot: RGS4 potentiation or activation. HEK293 M3R/inducible RGS4, carbachol calcium flux Fluo4; active compounds read low. B-score at 10 µM. 310,000 tested, 0.92% active;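 active = B-score of the integrated calcium signal more than 4 SD below the library mean, with starting fluorescence not abnormally high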;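 note: negative B-score means reduced calcium response which marks RGS4 activation or potentiation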
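Also added: carbachol at ECmax as muscarinic agonist stimulus; Assay system: HEK293 cells with stable M3R and inducible RGS4; Timing: overnight RGS4 induction, 30 min dye load 37 °C, 20 min compound RT; Measured by: Fluo4-AM (2 µM) calcium-flux fluorescence, kinetic read.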
MrgX1 antagonist: blocks BAM8-22 activation of human MrgX1 receptor. Q96LB2. MRGX1-HEK293 calcium flux, Fluo-4, BAM8-22 antagonism; active compounds read low. B-score at 10 µM. 310,000 tested, 1.3% active. AID 588676;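 active = calcium-response B-score plate-corrected more than 3 library SD below zero, starting fluorescence within 5 deviations, no agonist response on first addition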;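 note: peak minus trough fluorescence over baseline after final BAM8-22 challenge near maximal dose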
Hits are given with their value; n = inactive.

SMILES	MrgX1 ag	RGS4 block	MrgX1 PAM	RGS4 pot	MrgX1 antagonist
CC(=O)N1N=C(c2ccc(NS(C)(=O)=O)cc2)CC1c1ccc2nccnc2c1 (configuration not stated)	n	n	n	n	-7.2
COc1cccc(C(=O)N/N=C2\SCC(=O)N2Cc2ccc3c(c2)OCO3)c1	n	n	n	n	-5.6
COC(=O)C1CCN(C(=O)C2CCN(C(=O)[C@@H](NS(=O)(=O)c3ccc(C)cc3)C(C)C)CC2)CC1	n	n	n	n	n
CN1c2cccc3cccc(c23)N(C)C1c1cccs1	n	n	n	n	n
O=S(=O)(CCSc1nc2ccccc2s1)c1nc2ccccc2s1	n	n	n	-7.4	n
COc1ccc(C(=O)N/N=C(/C)c2cccc(NC(=O)c3ccncc3)c2)cc1OC	n	n	n	-6.96	n
COc1ccc(O[C@H]2C=C[C@@H](c3ccccc3)O[C@@H]2COC(=O)CC/C(C)=N/OC[C@@H](O)COCc2ccco2)cc1	n	n	n	-9.69	n
COc1cc(/C=N/NC(=O)Cc2ccc(Br)cc2)cc(OC)c1O	n	n	7.5	n	n
CC(C)CNC(=O)Cn1c(=O)c2c(ncn2CC(C)C)n(Cc2ccccc2)c1=O	n	n	n	n	n
O=S1(=O)N=C(N(CCO)/N=C/c2ccc(Cl)cc2)c2ccccc21	n	n	n	n	n
COc1ccc(CNC(=O)CC2Sc3ccccc3NC2=O)cc1 (configuration not stated)	n	n	n	n	n
COc1ccccc1NC(=O)CC(NC1CCCCC1)C(=O)O (configuration not stated)	n	n	n	n	n
CCN(CC(=O)Nc1ccc(NC(C)=O)cc1)C(=O)c1cccnc1Sc1ccc(C)c(C)c1	n	n	n	n	n
CCOC(=O)C1=C(C)NC(=O)NC1c1ccc(-c2ccc(Cl)cc2)o1 (configuration not stated)	n	n	n	n	n
COc1cc(/C=C/C(=O)c2ccc3c(c2)OCCO3)cc(Br)c1OCC(=O)N(C)C	n	n	n	n	-5.6
COc1ccc(C(=O)COC(=O)c2ccc(OC)c(OC)c2)cc1OC	n	n	n	n	n
CCN(CC)CCC/C(=N\O)C(O)(c1ccccc1)c1ccccc1	n	n	n	-10	n
CCN1CCN(S(=O)(=O)c2ccc(Cl)c(C(=O)NC(C)c3ccccc3Cl)c2)CC1 (configuration not stated)	n	n	n	n	-5.39
COc1ccc(CN2CCC(CO)(Cc3ccccc3C(F)(F)F)CC2)c(F)c1	n	n	n	-7.1	n
CCOc1c(OC(C)=O)ccc(/C=C2\N=C(SCC)SC2=O)c1[N+](=O)[O-]	n	n	n	-7.1	n
COc1ccc(CC(=O)NNc2ncnc3c2cnn3Cc2ccccc2)cc1OC	n	n	n	n	n
Cc1ccc(/C=C2\Oc3c(ccc(O)c3CN3CCN(CCO)CC3)C2=O)cc1	n	n	n	-10	n
O=C(Nc1ncc(S(=O)(=O)c2ccc([N+](=O)[O-])cc2)s1)c1cccc2ccccc12	n	n	n	-7.65	n
COc1ccc(CCNC(=O)CCc2ccc(S(=O)(=O)NC(C)C)cc2)cc1	n	n	n	n	-5.73
Cc1ccc(CNC(=O)C2CCCN(S(=O)(=O)c3cccc4nonc34)C2)cc1 (configuration not stated)	n	n	n	n	n
SMILES	MrgX1 ag	RGS4 block	MrgX1 PAM	RGS4 pot	MrgX1 antagonist
Cc1ccnc(NC(=O)C(C)n2cc([N+](=O)[O-])cn2)c1 (configuration not stated)	n	n	n	n	n
O=C(NNC(=O)c1cc(Cl)ccc1O)c1cccc(S(=O)(=O)N2CCOCC2)c1	n	n	n	n	-4.85
CC(C)CCOc1ccc(C(=O)NCC(c2ccco2)N(C)C)cc1 (configuration not stated)	n	n	n	-7.5	n
COc1ccccc1OCCn1c(SCC(=O)O)nc2ccccc21	n	n	n	n	n
CCc1ccccc1NC(=O)c1ccc(CN2CCC(Cc3ccccc3)CC2)cc1	n	n	n	n	n
O=c1c2ccc([N+](=O)[O-])cc2ncn1CCOc1ccc(Cl)cc1	n	n	n	-8.2	n
COC(=O)c1ccc(C(=O)OC)c(NC(=S)N2CCC(C(N)=O)CC2)c1	n	n	n	n	n
COc1ccccc1NS(=O)(=O)c1cccc(C(=O)NCC(c2ccccc2OC)N2CCCC2)c1 (configuration not stated)	n	n	n	n	-5.73
O=S(=O)(Nc1ccc2c(c1)nc1n2CCN(Cc2ccccc2)C1)c1ccccc1	n	n	n	n	n
CN(C(=O)C(C)(C)C)c1ccc(OCC(=O)N2CCc3ccccc3C2)cc1	n	n	n	-7.4	n
OC(CNC1CCCC1)COc1ccc(-c2ccccc2)cc1 (configuration not stated)	n	n	n	n	n
CN(C)CC(C)(C)CNS(=O)(=O)c1ccc(Cl)s1	n	n	n	n	n
CCNC(=S)N/N=C/c1ccc(OCc2ccc(C(=O)OC)cc2)cc1	n	n	n	n	-4.68
CCOC(=O)CC(NC(=O)c1cccc2c1C(=O)N(Cc1cccnc1)C2)c1ccc(OCC)c(OC)c1 (configuration not stated)	n	n	n	n	n
O=C(NCc1ccc2c(c1)OCO2)c1cc([N+](=O)[O-])ccc1N1CCCCC1	n	n	n	-7.37	n
O=C(O)c1ccccc1-c1ccccc1C(=O)Nc1ccc(-c2nc3cc(Cl)ccc3o2)cc1	n	n	n	n	-5.6
O=C(NC(Cc1c[nH]c2ccccc12)C(=O)NCc1ccc(F)cc1)OCc1ccccc1 (configuration not stated)	n	n	n	n	n
Cc1cccc(CN2C(=O)/C(=C\c3ccc(C(=O)NCCN4CCOCC4)cc3)Sc3ccccc32)c1	n	n	n	-7.32	n
CCC(=O)Nc1nc(C)c(-c2csc(Nc3cccc(O)c3)n2)s1	n	n	n	-7.29	-5.4
CSc1cccc(NC(=O)C2CCCN(c3ncnc4c3nc3n4CCCCC3)C2)c1 (configuration not stated)	n	n	n	n	n
Cc1ccc(F)c(Oc2cc(NN3CCCCC3)c([N+](=O)[O-])cc2[N+](=O)[O-])c1	n	n	n	-7.4	n
N/C(Cc1ccc(Cl)cc1Cl)=N\OC(=O)c1cccs1	n	n	n	n	-7.94
Cc1nc2cc(NC(=O)Nc3ccc(Br)cc3)ccc2o1	n	n	n	n	n
O=C(Cn1c(=O)n(-c2ccccc2)c(=O)n1CC(=O)N1CCCCC1)N1CCCCC1	36	n	n	n	n
O=C(N=C1SC2CS(=O)(=O)CC2N1c1ccccc1C(F)(F)F)C1CCCO1 (configuration not stated)	n	n	n	n	n
SMILES	MrgX1 ag	RGS4 block	MrgX1 PAM	RGS4 pot	MrgX1 antagonist
O=C(NC(=S)Nc1ccccc1N1CCCCC1)c1ccc(F)cc1Cl	n	n	n	-7	n
C#CCSc1nnc(-c2ccc(O)cc2)o1	n	n	n	n	-7.6
CCN1C(=O)C(NC(C)=O)c2cc(OC)ccc21 (configuration not stated)	n	n	n	n	n
CCc1ccccc1NC(=O)CSc1nnc(Cn2nnc3ccccc32)n1C	n	n	n	-7.51	n
Cc1nc(N2CCN(c3ccccn3)CC2)c2c(C)c(C(=O)Nc3ccc(F)cc3Cl)sc2n1	n	n	n	-7.4	n
Cc1ccccc1NC(=O)CSc1nc(O)cc(=O)n1C	n	n	n	n	n
